# Measurements: ChEMBL document CHEMBL2385035 (J Med Chem, 2013)
# Calls of active or inactive are those of the source. The calls are words filed in the database; no cut-off is given here.
# Columns and labels:
# Rattus norvegicus [1] = test: Antidiabetic activity in Zucker diabetic fatty rat assessed as increase in fecal bile acid excretion at 0.05 to 10 mg/kg, po bid for 2 weeks measured for 24 hrs post last dose relative to vehicle-treated control; type: functional, Feces; conditions: dose mg/kg 0.05-10
# [2] = target: T1, Ileal sodium/bile acid cotransporter (Rattus norvegicus, UniProt Q62633); test: Inhibition of rat ASBT expressed in HEK293 cells assessed as inhibition of [3H]-taurocholate uptake after 90 mins by scintillation counting analysis; type: cell-based
# T1 sequence (Q62633 whole entry): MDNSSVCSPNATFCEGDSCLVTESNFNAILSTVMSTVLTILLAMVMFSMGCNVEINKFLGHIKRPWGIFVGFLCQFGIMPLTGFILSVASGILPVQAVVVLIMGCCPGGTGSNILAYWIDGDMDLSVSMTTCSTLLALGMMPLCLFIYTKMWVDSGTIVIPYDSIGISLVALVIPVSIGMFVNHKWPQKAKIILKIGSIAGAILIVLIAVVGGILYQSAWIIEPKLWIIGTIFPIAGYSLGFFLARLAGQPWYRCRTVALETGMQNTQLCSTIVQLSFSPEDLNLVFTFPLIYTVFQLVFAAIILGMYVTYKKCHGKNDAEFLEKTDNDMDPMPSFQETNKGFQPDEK
# Rattus norvegicus [3] = test: Antidiabetic activity in Zucker diabetic fatty rat assessed as reduction in blood HbA1c level at 0.05 to 10 mg/kg, po bid for 2 weeks measured on day 14 relative to vehicle-treated control; type: functional; set-up: scale not given: the % may be the effect or the level left; conditions: dose mg/kg 0.05-10
# Method in brief: (§1)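 Male ZDF rats, 8 weeks old, dosed orally twice daily for 14 days in two separate studies. Day-14 tail-vein blood sampled for HbA1c and for plasma glucose (nonfasted), insulin and total GLP-1. Compared with vehicle-treated animals, significance at p < 0.05.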
# [4] = Apparent permeability in MDCK cells expressing MDR1 at 3 uM after 60 mins by LC-MS/MS analysis; type: ADME, cell-based, Canis lupus familiaris; conditions: dog
# Mus musculus [5] = test: In vivo inhibition of ASBT in C57BL/6J mouse assessed as increase in fecal bile acid excretion measured for 24 hrs relative to 264W94; type: functional, Feces; set-up: concentration or dose not given beside the values
# Rattus norvegicus [6] = test: Antidiabetic activity in Zucker diabetic fatty rat assessed as reduction in non-fasted plasma glucose level at 0.05 to 10 mg/kg, po bid for 2 weeks measured on day 14 relative to vehicle-treated control; type: functional; set-up: scale not given: the % may be the effect or the level left; conditions: dose mg/kg 0.05-10; method in brief: as §1
# [7] = Aqueous solubility of the compound; type: physicochemical; conditions: buffer
# Rattus norvegicus [8] = test: In vivo inhibition of ASBT in portal vein cannulated lean Sprague-Dawley rat assessed as decrease in portal vein bile acid level at 10 mg/kg, po measured after 1 to 2 hrs relative to vehicle-treated control; type: functional, organism-based; set-up: dose 10 mg/kg
# [9] = Half life in Sprague-Dawley rat intestine at 10 mg/kg, po; type: ADME, organism-based; set-up: dose 10 mg/kg, route oral
# [10] = target: T2, Ileal sodium/bile acid cotransporter (Mus musculus, UniProt P70172); test: Inhibition of mouse ASBT expressed in HEK293 cells assessed as inhibition of [3H]-taurocholate uptake after 90 mins by scintillation counting analysis; type: cell-based
# T2 sequence (P70172 whole entry): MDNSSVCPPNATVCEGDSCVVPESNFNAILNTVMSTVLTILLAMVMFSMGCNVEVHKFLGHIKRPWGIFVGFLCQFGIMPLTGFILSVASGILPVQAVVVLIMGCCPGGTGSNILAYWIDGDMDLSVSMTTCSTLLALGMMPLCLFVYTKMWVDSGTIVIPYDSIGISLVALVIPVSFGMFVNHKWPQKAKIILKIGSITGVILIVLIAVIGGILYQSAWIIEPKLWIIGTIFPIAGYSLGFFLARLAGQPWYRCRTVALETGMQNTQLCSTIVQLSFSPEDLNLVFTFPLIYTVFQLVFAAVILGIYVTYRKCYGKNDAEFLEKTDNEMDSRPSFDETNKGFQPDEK
# [11] = Cmax in Sprague-Dawley rat portal vein blood at 10 mg/kg, po; type: ADME, organism-based; set-up: dose 10 mg/kg, route oral
# Method in brief: (§2)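 Fed male SD rats given a single oral gavage dose of 10 mg/kg. Maximum parent drug concentration measured in portal vein blood and in systemic blood.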
# [12] = Cmax in Sprague-Dawley rat systemic blood at 10 mg/kg, po; type: ADME, organism-based; set-up: dose 10 mg/kg, route oral; method in brief: as §2
# Rattus norvegicus [13] = test: Antidiabetic activity in Zucker diabetic fatty rat assessed as increase in plasma insulin level at 0.05 to 10 mg/kg, po bid for 2 weeks measured on day 14 relative to vehicle-treated control; type: functional, organism-based; method in brief: as §1
# Rattus norvegicus [14] = test: Antidiabetic activity in portal vein cannulated lean Sprague-Dawley rat assessed as effect on portal vein GIP level at 10 mg/kg, po measured after 3 to 8 hrs relative to vehicle-treated control; type: functional, organism-based; set-up: dose 10 mg/kg
# Rattus norvegicus [15] = test: Antidiabetic activity in portal vein cannulated lean Sprague-Dawley rat assessed as increase in portal vein total GLP-1 level at 10 mg/kg, po measured after 3 to 8 hrs; type: functional, organism-based; set-up: dose 10 mg/kg
# Mus musculus [16] = test: In vivo inhibition of ASBT in C57BL/6J mouse assessed as increase in fecal bile acid excretion measured for 24 hrs; type: functional; conditions: Feces
# Rattus norvegicus [17] = test: Antidiabetic activity in Zucker diabetic fatty rat assessed as increase in total GLP-1 level at 0.05 to 10 mg/kg, po bid for 2 weeks measured on day 14 relative to vehicle-treated control; type: functional, organism-based; method in brief: as §1
# Rattus norvegicus [18] = test: Antidiabetic activity in portal vein cannulated lean Sprague-Dawley rat assessed as increase in portal vein PYY level at 10 mg/kg, po measured after 3 to 8 hrs; type: functional, organism-based; set-up: dose 10 mg/kg
# [19] = Drug recovery in Sprague-Dawley rat feces at 10 mg/kg, po; type: ADME, organism-based; set-up: dose 10 mg/kg, route oral; conditions: read-out: Drug recovery
# [20] = Stability of the compound by glutathione trapping assay; type: physicochemical
# [21] = target: T3, Ileal sodium/bile acid cotransporter (Homo sapiens, UniProt Q12908); test: Inhibition of human ASBT expressed in HEK293 cells assessed as inhibition of [3H]-taurocholate uptake after 90 mins by scintillation counting analysis; type: cell-based
# T3 sequence (Q12908 whole entry): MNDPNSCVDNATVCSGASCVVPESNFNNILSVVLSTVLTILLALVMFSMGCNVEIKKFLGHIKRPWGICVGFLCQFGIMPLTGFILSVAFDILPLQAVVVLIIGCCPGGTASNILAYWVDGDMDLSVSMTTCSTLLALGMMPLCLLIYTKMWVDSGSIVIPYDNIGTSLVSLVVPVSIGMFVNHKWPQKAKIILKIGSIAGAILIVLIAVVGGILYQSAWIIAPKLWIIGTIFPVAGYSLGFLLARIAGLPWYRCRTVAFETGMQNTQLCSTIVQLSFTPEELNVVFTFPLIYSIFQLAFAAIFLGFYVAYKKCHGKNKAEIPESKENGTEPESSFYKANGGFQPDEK
# Rattus norvegicus [22] = test: Antidiabetic activity in Zucker diabetic fatty rat assessed as increase in total GLP-1 level at 0.001 to 10 mg/kg, po bid for 2 weeks measured on day 14 relative to vehicle-treated control; type: functional, organism-based; method in brief: as §1
# Rattus norvegicus [23] = test: Antidiabetic activity in Zucker diabetic fatty rat assessed as increase in plasma insulin level at 0.001 to 10 mg/kg, po bid for 2 weeks measured on day 14 relative to vehicle-treated control; type: functional, organism-based; method in brief: as §1
# Rattus norvegicus [24] = test: Antidiabetic activity in Zucker diabetic fatty rat assessed as reduction in blood HbA1c level at 0.001 to 10 mg/kg, po bid for 2 weeks measured on day 14 relative to vehicle-treated control; type: functional; set-up: scale not given: the % may be the effect or the level left; conditions: dose mg/kg 0.001-10; method in brief: as §1
# [25] = Thermal stability of the compound; type: physicochemical
# Cynomolgus monkey = test: Cmax in cynomolgous monkey systemic blood at 3 mg/kg, po; type: ADME, organism-based, Macaca fascicularis; set-up: dose 3 mg/kg, route oral; conditions: in vivo, BLD = below limit of detection
# Method in brief: (§3)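 Solution dosed orally to fed SD rats (10 mg/kg), male beagle dogs (10 mg/kg) or cynomolgous monkeys (3 mg/kg). Parent compound measured in systemic circulation; rat lower limit of quantitation 1 ng/mL.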
# [26] = Aqueous solubility of the compound at pH 7.4; type: physicochemical; conditions: buffer
# Rattus norvegicus [27] = test: Antidiabetic activity in Zucker diabetic fatty rat assessed as reduction in non-fasted plasma glucose level at 0.001 to 10 mg/kg, po bid for 2 weeks measured on day 14 relative to vehicle-treated control; type: functional; set-up: scale not given: the % may be the effect or the level left; conditions: dose mg/kg 0.001-10; method in brief: as §1
# [28] = Cmax in beagle dog systemic blood at 10 mg/kg, po; type: ADME, organism-based, Canis lupus familiaris; set-up: dose 10 mg/kg, route oral; method in brief: as §3
# Intestine = test: Metabolic stability in Sprague-Dawley rat intestine assessed as formation of (7R,9R)-7-Butyl-7-ethyl-2-methoxy-5,5-dioxo-9-phenyl-6,7,8,9-tetrahydro-5H-5lambda(6)-thia-8-aza-benzocyclohepten-3-ol at 10 mg/kg, po after 2 to 24 hrs; type: ADME, organism-based; set-up: dose 10 mg/kg, route oral; conditions: in vivo
IC50 [2] [nM],"Papp at 1 h, 3 µM [4] [×10⁻⁶ cm/s]",solubility [7] [µg/mL],half-life [9] [h],IC50 [10] [nM],Cmax [11] [ng/mL],Cmax [12] [ng/mL],dose excreted [19] [%],IC50 [21] [nM],Stability [25],Compound,fold change (FC) (Rattus norvegicus [1]),Activity (Rattus norvegicus [3]) [%],Efficacy (Mus musculus [5]) [%],Activity (Rattus norvegicus [6]) [%],Activity (Rattus norvegicus [13]),ED50 (Mus musculus [16]) [mg/kg],Activity (Rattus norvegicus [17]),also measured
0.9,0.7,≥ 200,> 12,0.5,14,3,87,–,–,CCCC[C@]1(CC)CS(=O)(=O)c2cc(CP(=O)(O)O)c(OC)cc2[C@@H](c2ccccc2)N1,7,1.3,92,>50,Active,0.12,Active,inhibition (Rattus norvegicus [8]): Active; Activity (Rattus norvegicus [14]): inactive; Activity (Rattus norvegicus [15]): Active; Activity (Rattus norvegicus [18]): Active; Stability [20]: Unstable
1.9,0.7,≥ 200,> 12,2.1,4,–,98,42,Stable,CCCC[C@]1(CC)CS(=O)(=O)c2cc(CNC(CC(=O)O)CC(=O)O)c(OC)cc2[C@@H](c2ccccc2)N1 [LINERIXIBAT],7,–,94,–,–,0.022,–,Activity (Rattus norvegicus [22]): Active; Activity (Rattus norvegicus [23]): Active; Activity (Rattus norvegicus [24]): 1.3%; Cmax (Cynomolgus monkey): BLD; solubility [26]: > 7000 µg/mL; Activity (Rattus norvegicus [27]): >50%; Cmax [28]: 6 ng/mL
22,10.7,–,–,3,100,19,3,180,–,CCCC[C@]1(CC)CS(=O)(=O)c2cc(OC)c(OC)cc2[C@@H](c2ccccc2)N1,–,–,100,–,–,0.13,–,Stability (Intestine): Unstable
0.2,2.7,≥ 200,> 12,0.3,27,1,92,4,Unstable,CCCC[C@]1(CC)CS(=O)(=O)c2cc(CNCC(=O)O)c(OC)cc2[C@@H](c2ccccc2)N1,7,1.3,98,>50,Active,0.017,Active,–
